Only some compounds are listed: those with a hit (about 0.96% of all), similar ones and a draw of the others.
CIT2-GFP yeast: modulators of CIT2-GFP expression in yeast, primary screen, S. cerevisiae, GFP fusion, multiplex flow cytometry, MLPCN library; S. cerevisiae CIT2-GFP strain, 3 h; 100 means same as DMSO wells; GFP response vs DMSO, % at 10 µM; 320,000 compounds, 0.065% hits; AID 2029, 2009;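 active = GFP response relative to DMSO above a set limit, near the screen mean plus 3 SD, cut at about 150% in these data; inconclusive = Fewer than 70 cells measured for a yeast strain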;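 note: ratio of well median GFP fluorescence to mean of DMSO wells on the plate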
AGP1-GFP MLPCN: modulators of AGP1-GFP expression in yeast TOR pathway, primary screen, cell-based, multiplex flow cytometry, S. cerevisiae, MLPCN library. 3 h; GFP as percent of DMSO wells. AID 2066, 2009. 320,000 compounds, 0.02% hits. GFP response vs DMSO, % at 10 µM;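 active = GFP response relative to DMSO above a set limit, near screen average plus 3 SD, cut at about 150% in these data; inconclusive = fewer than 70 cells counted for the yeast strain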;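 note: median GFP channel fluorescence of the gated AGP1 strain per well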
RPL19A TOR yeast: RPL19A-GFP expression modulators in yeast, primary screen, cell-based, S. cerevisiae, multiplex flow cytometry, MLPCN; S. cerevisiae RPL19A-GFP strain, 3 h; stronger effect = lower value; percent response vs DMSO, % at 10 µM; 330,000 compounds, 0.3% hits; AID 2025, 2009;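 active = percent response vs DMSO below 50%; inconclusive = fewer than 70 events counted for the yeast strain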;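 note: median channel GFP fluorescence of the barcoded RPL19A-GFP strain; ratio of sample median GFP to plate DMSO average so 100% = DMSO; lower means less RPL19A-GFP as with rapamycin TOR inhibition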
LAP4-GFP MLPCN: modulators of LAP4-GFP expression in yeast, primary screen, S. cerevisiae, multiplex flow cytometry, MLPCN library | 3 h; median GFP as percent of DMSO wells | GFP response vs DMSO, % at 10 µM | 320,000 compounds, 0.34% hits | AID 2023, 2009;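 active = GFP response vs DMSO above a set limit, about the screen mean plus 3 SD, cut at about 150% in these data; inconclusive = under 70 cell events counted for the yeast strain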
MEP2-GFP yeast: modulators of MEP2-GFP levels in yeast, primary screen, S. cerevisiae, multiplex flow cytometry, MLPCN library. S. cerevisiae MEP2-GFP strain, 3 h; 100% = DMSO control level. GFP response vs DMSO, % at 10 µM. 330,000 compounds, 0.51% hits. AID 2016, 2009;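 active = GFP response versus DMSO above a set limit, roughly screen mean plus 3 SD, cut at about 180% in these data; inconclusive = fewer than 70 cells counted for a yeast strain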;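 note: median GFP fluorescence of the barcode-gated MEP2-GFP cells per well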
T cell modulator: modulators of CD8 T cell-vesicle binding, primary screen, mouse 2C CD8+ T cells, flow cytometry. 2C CD8+ T cell-vesicle binding; stronger effect = lower value. response (vesicle binding), % at 7 µM. 330,000 compounds, 0.068% hits. AID 2052, 2009;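 active = response, share of CD8 T cells binding vesicles, and their 90th percentile fluorescence all below set limits, cut at about 80% in these data, passing the limit was not always enough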;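 note: values below 100% mean blocked vesicle binding to the CD8+ T cells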
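Benchmarks: naked versus QL9-loaded vesicles / Assay system: purified 2C TCR transgenic mouse naive CD8+ T cells / Technique: high-throughput flow cytometry with anti-B7-1 and anti-CD8 staining / Timing: Cell–vesicle co-incubation 1.5 h at 37 °C, staining 20 min on ice / Read-out: percent CD8+ FL2 mean versus row control / Probe or stimulus: QL9-loaded Drosophila micro-vesicles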
Active calls of the source: *; i = inactive; ? = inconclusive; . = no result shown; + = active, no number; [ ] = remark or other dose.

SMILES	CIT2-GFP yeast	AGP1-GFP MLPCN	RPL19A TOR yeast	LAP4-GFP MLPCN	MEP2-GFP yeast	T cell modulator
Cc1cnccc1CN(C)C(=O)C1CCC(=O)N(Cc2ccccc2F)C1 (configuration not stated)	?	?	32*[may fluoresce violet]	76	121	302
Cc1nnsc1C(=O)NNc1c(Cl)cccc1Cl	96	100	102	100	96	521
CC(C)c1nc2cc(C(=O)N3CCNC(=O)C3c3ccc(F)cc3)ccc2o1 (configuration not stated)	107	107	101	98	115	572
COc1cccc(-n2nnnc2SCC(=O)Nc2ccccc2OC)c1	100	98	98	97	97	339
C=CCN1C(=O)C2C(C(=O)NC)C3(C)C=CC2(O3)C1C(=O)NCc1ccc(OC)cc1 (configuration not stated)	?	?	56	101	519*[may fluoresce violet]	273
Cc1ccc(N(C(=O)CNC(=O)c2ccco2)C(C(=O)NC2CCCCC2)c2cccnc2)cc1C (configuration not stated)	95	100	99	93	87	361
OC(COc1ccccc1CNCc1cccnc1)CN1CCc2ccccc2C1 (configuration not stated)	?	18	53	89	588*[may fluoresce violet]	395
CCN(C(=O)COC(=O)CSc1ccc(F)cc1)c1c(N)n(Cc2ccccc2)c(=O)[nH]c1=O	92	100	97	101	103	378
CCCC(c1nnnn1CS(=O)(=O)c1ccc(C)cc1)N1CCC(C(N)=O)CC1 (configuration not stated)	?	?	56	78	224*[may fluoresce violet]	271
O=C(O)c1ccc(CSc2nc3ccccc3[nH]2)cc1	121	114	105	89	111	531
COC(=O)c1ccc(-c2nc(O)c3cnccn23)cc1	?	?	22*[may fluoresce violet]	76	325*[may fluoresce violet]	235
CCOC(=O)c1cc(S(=O)(=O)N2CCN(C(=O)OCC)CC2)cn1C	95	27	95	86	200*	228
C[C@H](CO)N1C[C@H](C)[C@@H](CN(C)C)Oc2c(NS(=O)(=O)c3ccccc3)cccc2C1=O	108	104	103	102	99	0.0*
COc1ccc([C@H]2CC(=O)C=C(c3ccnc4ccc(Cl)cc34)C2)cc1	75	89	93	110	81	380
CCOC(=O)Cn1c2c(c(=N)c3ccccc31)CCC2	?	.	55	98	229*[may fluoresce violet]	134
CN(C)/C=C1\C(=O)ON=C1c1ccccc1	98	97	98	91	102	776
CC(C)(C)Nc1nc(-c2ccc3c(c2)CCN3C(=O)C2CC2)cs1	93	93	100	101	108	165
Cc1ccc(N(C(=O)CNC(=O)c2ccco2)C(C(=O)NC2CCCC2)c2cccnc2)cc1C (configuration not stated)	98	118	87	186*	195*	158
O=[N+]([O-])c1ccc(O)c(NC(=S)Nc2ccccc2)c1	?	22	90	78	313*[may fluoresce violet]	380
CC(=O)Nc1ccc(C(=O)NNC(=O)CCc2ccccc2)cc1	?	25	43*[may fluoresce violet]	111	250*[may fluoresce violet]	308
COc1cc(C2N(c3ccccc3)CCN2c2ccccc2)ccc1OC(C)=O	83	78	96	92	99	138
COC(=O)[C@@H](NC(=O)N1CCN(C(=O)C2COc3ccccc3O2)CC1)C(C)C (some centres not stated)	?	?	19*[may fluoresce violet]	84	172	351
O=c1[nH]c(CN2CCCCC2)nc2c1C1(CCCCC1)Cc1ccccc1-2	157*	112	120	120	115	145
N#CC1=C(N)OC2=C(CC/C2=C\c2ccccc2)C1c1ccccc1 (configuration not stated)	?	19	95	107	188*[may fluoresce violet]	239
Cc1ccc(CCNC(=O)CCS(=O)(=O)Cc2ccc(C)cc2)cc1	100	98	103	91	107	258
SMILES	CIT2-GFP yeast	AGP1-GFP MLPCN	RPL19A TOR yeast	LAP4-GFP MLPCN	MEP2-GFP yeast	T cell modulator
COc1ccc(CNC(=O)CNC(=O)c2cccs2)c(OC)c1	105	105	102	101	113	271
O=C(COc1ccccc1)NCc1ccccc1	98	101	99	101	99	300
CCCOc1ccc(-c2c(C(=O)N/N=C/C3CC=CCC3)nnn2-c2nonc2N)cc1 (configuration not stated)	114	110	103	91	108	374
COCCCNC(=S)N1CCC(NC(=O)Nc2ccc(C)cc2)CC1	106	106	99	103	98	i
O=C(Cc1ccccc1)NNc1c2ccccc2nc2ccccc12	89	89	98	91	101	171
COCCNC(=O)Nc1ccc2c(c1)N(C)C(=O)c1ccccc1S2	102	98	95	101	107	278
CCc1nnc(NC(=O)CSc2nnc(C3CCCCC3)n2-c2cccc(Cl)c2)s1	199*	198*	49*	343*	+	322
Cc1ncc2c(n1)-c1cc(F)ccc1SC2	144	96	116	115	178*	298
CC(=O)OC[C@]12CC[C@H]3[C@@](C)(CC[C@H]4C(C)(C)CCC[C@]34C)[C@@H]1C[C@H](C1=CC(=O)O[C@H]1OC(C)=O)O2	85	76	103	136	100	272
COc1ccc(C(O)c2coc3ccc(O)c(CN(C)C)c23)cc1 (configuration not stated)	89	104	102	103	107	6.9*
CCCc1ccc(-c2cc(C(=O)N3CCN(c4ccccn4)CC3)c3ccccc3n2)cc1	87	69	98	86	100	153
COc1ccc(C2CC(c3ccccc3)=NN2S(=O)(=O)c2ccccc2)cc1 (configuration not stated)	131	97	108	191*	235*	783
Cc1ccc(CSCC(=O)N2CCOCC2)cc1	?	?	56	72	236*[may fluoresce violet]	385
O=C(NCCc1ccccc1)c1ccc(CS(=O)(=O)Cc2ccccc2F)o1	99	80	?	81	93	431
CCN1/C(=C/C=C/c2oc3ccc4ccccc4c3[n+]2CC)Oc2ccc3ccccc3c21	+[may fluoresce green]	.	392	+[may fluoresce green]	+[may fluoresce green]	i
